Source: PubChem BioAssay
Fh CTSL1 inh – Fasciola hepatica cathepsin L1 inhibitors, primary screen, counter-screen for PFM18AAP inhibitor project, biochemical, QFRET, fluorogenic peptide substrate. actives 0.49% (n = 300,000). inhibition, % at 5.96 µM. recombinant F. hepatica cathepsin L1, Z-Leu-Arg-MCA fluorescence. AID 1906, 2009;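 active = inhibition above the mean of all tested compounds plus 3 SD, set per screening campaign, cut at about 17% in these data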
ZTA counter – counter-screen for EBNA-1 inhibitors: inhibitors of Epstein-Barr virus ZTA | actives 0.15% (n = 320,000) | inhibition, % at 11 µM | P03206 | ZTA-DNA binding, fluorescence polarization; in the data active = inhibition above about 33%
Target sequence (P03206 whole entry, looked up): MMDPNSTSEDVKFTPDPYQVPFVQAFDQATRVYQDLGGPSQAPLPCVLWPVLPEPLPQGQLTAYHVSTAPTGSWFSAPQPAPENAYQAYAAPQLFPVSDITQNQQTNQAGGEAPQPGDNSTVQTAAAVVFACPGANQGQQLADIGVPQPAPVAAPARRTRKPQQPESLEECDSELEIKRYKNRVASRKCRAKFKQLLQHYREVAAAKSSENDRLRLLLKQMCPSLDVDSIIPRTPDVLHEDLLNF
EBNA-1 inhibitor – EBNA-1 DNA-binding inhibitors, primary screen, biochemical, fluorescence polarization. inhibition, % at 14.8 µM. actives 0.34% (n = 300,000). AID 1950, 2009; in the data active = inhibition above about 28%
HCV NS3 hel inh – inhibitors of HCV NS3 helicase, primary screen, biochemical, Cy5 molecular beacon fluorescence. Hepatitis C virus NS3 helicase. NS3 helicase DNA unwinding. inhibition, % at 10.9 µM. actives 0.56% (n = 290,000);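 active = inhibition above the mean of all tested compounds plus 3 SD, set per campaign, cut at about 35% in these data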
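Assay system: hepatitis C virus NS3 helicase domain fragment enzyme. Also added: annealed dual-labelled DNA beacon duplex, ATP-started. Timing: 1 h reaction at 25 °C, ATP-initiated. Technique: Cy5 fluorescence at 0 and 60 min, beacon hairpin quenching. Evaluation: % inhibition of unwinding. Replication: one well per compound.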
A number is an active result; n = inactive; x = no result shown. Sampled rows, rich in hits. Any-hit rate of the full collection: about 1.4%.

SMILES | Fh CTSL1 inh | ZTA counter | EBNA-1 inhibitor | HCV NS3 hel inh
Cc1ccc2nc3c(cc(C(=O)NCc4ccco4)c(=N)n3Cc3ccco3)c(=O)n2c1 | 19 | n | n | n
CC(=O)Oc1oc(-c2ccccc2)nc1C=Nc1ccccc1 | 26 | n | n | n
O=C(CN1C(=O)c2ccccc2C1=O)OCC(=O)c1ccc(F)cc1 | n | n | n | x
COc1ccc(CCNC(=O)C(=O)NCCC2CCCCN2S(=O)(=O)c2cccs2)cc1 (centres undefined) | n | n | n | x
O=C(CCl)Nc1ccc(N2CCCCCC2)cc1 | 21 | n | n | n
O=C(NCCc1ccc(Cl)cc1)c1cnc2n(c1=O)CCS2 | n | n | n | x
CC1(C)NC(=O)N(CC(=O)OCC(=O)c2ccc(F)cc2)C1=O | n | n | 101.7 | x
CC(C)Cn1c2c(c(O)c(C(=O)Nc3ncccc3O)c1=O)CCCC2 | n | n | n | n
CC(=O)C(C(C)=O)C1(O)C(=O)c2ccccc2C1=O | 58 | n | n | n
O=C(COC(=O)CNC(=O)C1CCCCC1)Nc1ccc(Cl)cc1F | 34 | n | n | n
CCOC(=O)C1(N(CC)CC)Sc2cc(C)ccc2NC1=O (centres undefined) | n | n | n | n
OCCNc1c2ccccc2nc2c(F)c(F)c(F)c(F)c12 | n | n | n | n
CCOC(=O)c1ccc2ncc(C(=O)OCC)c(NCCN(C)C)c2c1 | 66 | n | n | n
O=C(NCc1ccco1)/C(=C/c1ccco1)NC(=O)c1ccco1 | 19.4 | n | n | n
CSc1nsc(/C=C/Nc2cccc(Cl)c2)c1C#N | n | n | n | n
COc1ccc(CCNC(=O)Oc2ccccc2)cc1OC | 17.7 | n | n | n
COc1ccc(CCNC(=O)c2cnc3n(c2=O)CCS3)cc1OC | 40.8 | n | n | n
O=C(CN1C(=O)c2ccccc2C1=O)Nc1ccccc1F | n | n | n | n
Cc1cccc(OCC(=O)N/N=C/c2cccn2C)c1 | n | n | n | n
O=C(C[C@H]1C(=O)N(Cc2ccccc2)C[C@@H]1Cc1ccccc1)Nc1ccccc1 | n | n | n | n
COc1ccc(-c2nn(-c3ccccc3)cc2/C=N/Nc2ccc(S(N)(=O)=O)cc2[N+](=O)[O-])cc1OC | n | n | n | n
CCOc1cc(/C=N/NC(=O)CCn2nnc3ccccc32)ccc1O | n | n | n | n
OC(CN1c2ccccc2Sc2ccccc21)Cn1nnc2ccccc21 (centres undefined) | 17.2 | n | n | n
COc1cc(C2CC(c3cccs3)=NN2C(=O)CCl)ccc1OC(F)F (centres undefined) | 59 | n | n | n
Cc1nc2cc(NC(=O)Nc3ccccc3Cl)ccc2n1C | n | n | n | n
SMILES | Fh CTSL1 inh | ZTA counter | EBNA-1 inhibitor | HCV NS3 hel inh
O=C1C=C(c2ccccc2)C[C@H](c2cccs2)[C@H]1n1nnc([N+](=O)[O-])n1 | 33 | n | n | n
CC(=O)c1c(N)nc2n(c1=O)CCCCC2 | n | n | n | n
Cc1nnc2sc(SCc3ccccc3)nn2c1=O | n | n | n | n
Oc1ccc(N=Cc2ccc(O)c(O)c2)cc1 | 46.3 | n | n | n
O=C(NC1CCCC1)C(c1ccncc1)N(CC1CCCO1)C(=O)Cn1nnc(-c2cccs2)n1 (centres undefined) | n | n | n | n
COC(=O)C1=NN(c2cccc3ccccc23)C2C(=O)N(c3ccccc3OC)C(=O)C12 (centres undefined) | 19 | n | n | n
O=C(CSc1nnc(-c2ccc(OC(F)F)cc2)o1)NCc1cccs1 | n | 77.8 | 146.9 | n
Cc1cc(C)nc(N2CCCC(C(=O)Nc3ccc4c(c3)OCCO4)C2)n1 (centres undefined) | n | n | n | n
O=C(CN(c1ccccc1)S(=O)(=O)c1ccccc1)N/N=C/c1ccc(OC2CSC2)cc1 | n | n | 55 | n
COc1ccccc1N1C(=O)CC(Nc2ccc(N3CCOCC3)cc2)C1=O (centres undefined) | n | n | n | n
CC1CCC2(CC1)NC(=O)N(NC(=O)c1cccs1)C2=O (centres undefined) | x | n | x | x
NC1=NC(c2ccccc2)=NC1(NC(=O)c1ccccc1)C(Cl)Cl (centres undefined) | n | n | n | n
COc1cc(OC)c(NC2=CC(=O)C(=O)c3ccccc32)cc1Cl | 23 | n | n | n
C#CCOCCOCCOCCNc1nc(N2CCN(C(=O)CCCCCCCCCCNC(=O)[C@H](CCCN=C(N)N)n3cc(C[C@@H](C)CC)nn3)CC2)nc(N2CCN(C(=O)CCCCCCCCCCNC(=O)[C@@H]([C@H](C)CC)n3cc(CCCCCN)nn3)CC2)n1 | n | 161 | n | x
